# Data reported in ChEMBL document CHEMBL3804761, “Synthesis of a stable and orally bioavailable englerin analogue” (Bioorg Med Chem Lett, 2016).
# Experiments:
# Type in all cases: functional
# CCRF-CEM = test: Growth inhibition of human CCRF-CEM cells incubated for 48 hrs by sulforhodamine B assay; conditions: for CC50: read-out: pLC50 (the source's name) (converted); for TGI: read-out: pTGI (converted)
# How it was run: (§1)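 NCI 60-cell-line panel, standard protocol. Cells exposed to compound for two days, growth read by sulforhodamine B staining. Tested at five 10-fold dilutions, top concentration 100 µM, to give dose-response curves.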
# SK-MEL-2 = test: Growth inhibition of human SK-MEL-2 cells incubated for 48 hrs by sulforhodamine B assay; conditions: SK-MEL-2, 48 h; for TGI: read-out: pTGI (converted); how it was run: as §1
# [1] = Growth inhibition of human OVCAR5 cells incubated for 48 hrs by sulforhodamine B assay; conditions: OVCAR-5, 48 h; for TGI: read-out: pTGI (converted); how it was run: as §1
# [2] = Growth inhibition of human DU145 cells incubated for 48 hrs by sulforhodamine B assay; conditions: DU-145, 48 h; for CC50: read-out: pLC50 (the source's name) (converted); for TGI: read-out: pTGI (converted); how it was run: as §1
# [3] = Growth inhibition of human OVCAR8 cells incubated for 48 hrs by sulforhodamine B assay; conditions: OVCAR-8, 48 h; for TGI: read-out: pTGI (converted); how it was run: as §1
# [4] = Growth inhibition of human SW620 cells incubated for 48 hrs by sulforhodamine B assay; conditions: SW-620, 48 h; for TGI: read-out: pTGI (converted)
# How it was run: (§2)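 Tested in the standard NCI 60-cell-line protocol with two-day drug exposure and a sulforhodamine B endpoint. Compounds were first screened at a single final concentration of 10 µM, reported as growth percent. They were then run as five 10-fold dilutions starting from a high concentration of 100 µM to give dose-response curves.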
# [5] = Growth inhibition of human UO31 cells incubated for 48 hrs by sulforhodamine B assay; conditions: UO-31, 48 h; for CC50: read-out: pLC50 (the source's name) (converted); for TGI: read-out: pTGI (converted); how it was run: as §2
# [6] = Growth inhibition of human SKOV3 cells assessed as cell growth at 10 uM incubated for 48 hrs by sulforhodamine B assay relative to control; conditions: SK-OV-3, 48 h, read-out: Activity
# How it was run: (§3)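 Run in the standard NCI 60-cell-line screen. Cells were exposed to drug for two days, and the read-out was sulforhodamine B staining. Compound was tested at a single final concentration of 10 µM in every line, and results are reported as growth percent.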
# MDA-MB-468 = test: Growth inhibition of human MDA-MB-468 cells assessed as cell growth at 10 uM incubated for 48 hrs by sulforhodamine B assay relative to control; conditions: MDA-MB-468, 48 h, read-out: Activity; how it was run: as §3
# [7] = Growth inhibition of human SNB75 cells assessed as cell growth at 10 uM incubated for 48 hrs by sulforhodamine B assay relative to control; conditions: SNB-75, 48 h, read-out: Activity; how it was run: as §3
# [8] = Growth inhibition of human SNB19 cells incubated for 48 hrs by sulforhodamine B assay; conditions: SNB-19, 48 h; for CC50: read-out: pLC50 (the source's name) (converted); for TGI: read-out: pTGI (converted); how it was run: as §2
# [9] = Growth inhibition of human MOLT4 cells assessed as cell growth at 10 uM incubated for 48 hrs by sulforhodamine B assay relative to control; conditions: MOLT-4, 48 h, read-out: Activity; how it was run: as §3
# [10] = Growth inhibition of human UACC62 cells incubated for 48 hrs by sulforhodamine B assay; conditions: UACC-62, 48 h; for TGI: read-out: pTGI (converted); how it was run: as §2
# SN12C = test: Growth inhibition of human SN12C cells assessed as cell growth at 10 uM incubated for 48 hrs by sulforhodamine B assay relative to control; conditions: read-out: Activity; how it was run: as §3
# [11] = Growth inhibition of human OVCAR3 cells assessed as cell growth at 10 uM incubated for 48 hrs by sulforhodamine B assay relative to control; conditions: OVCAR-3, 48 h, read-out: Activity; how it was run: as §3
# NCI-H322M = test: Growth inhibition of human NCI-H322M cells incubated for 48 hrs by sulforhodamine B assay; conditions: for TGI: read-out: pTGI (converted); how it was run: as §1
# T47D = test: Growth inhibition of human T47D cells assessed as cell growth at 10 uM incubated for 48 hrs by sulforhodamine B assay relative to control; conditions: read-out: Activity
# How it was run: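 NCI 60-cell line standard protocol, one-dose screen: single final concentration 10 µM, 2-day drug exposure, sulforhodamine B (SRB) endpoint; read-out is growth percent relative to untreated control.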
# NCI-H522 = test: Growth inhibition of human NCI-H522 cells assessed as cell growth at 10 uM incubated for 48 hrs by sulforhodamine B assay relative to control; conditions: NCI-H522, 48 h, read-out: Activity; how it was run: as §3
# [12] = Growth inhibition of human PC3 cells assessed as cell growth at 10 uM incubated for 48 hrs by sulforhodamine B assay relative to control; conditions: PC-3, 48 h, read-out: Activity; how it was run: as §3
# [13] = Growth inhibition of human SNB75 cells incubated for 48 hrs by sulforhodamine B assay; conditions: SNB-75, 48 h; for TGI: read-out: pTGI (converted); how it was run: as §2
# HT-29 = test: Growth inhibition of human HT-29 cells assessed as cell growth at 10 uM incubated for 48 hrs by sulforhodamine B assay relative to control; conditions: HT-29, 48 h, read-out: Activity; how it was run: as §3
# A498 = test: Growth inhibition of human A498 cells assessed as cell growth at 10 uM incubated for 48 hrs by sulforhodamine B assay relative to control; conditions: A498, 48 h, read-out: Activity
# [14] = Growth inhibition of human SW620 cells assessed as cell growth at 10 uM incubated for 48 hrs by sulforhodamine B assay relative to control; conditions: SW-620, 48 h, read-out: Activity; how it was run: as §3
# [15] = Growth inhibition of human Caki1 cells incubated for 48 hrs by sulforhodamine B assay; conditions: CAKI-1, 48 h; for TGI: read-out: pTGI (converted); how it was run: as §1
# ACHN = test: Growth inhibition of human ACHN cells assessed as cell growth at 10 uM incubated for 48 hrs by sulforhodamine B assay relative to control; conditions: read-out: Activity; how it was run: as §3
# [16] = Growth inhibition of human MOLT4 cells incubated for 48 hrs by sulforhodamine B assay; conditions: MOLT-4, 48 h; for TGI: read-out: pTGI (converted); how it was run: as §1
# [17] = Growth inhibition of human OVCAR4 cells incubated for 48 hrs by sulforhodamine B assay; conditions: OVCAR-4, 48 h; for TGI: read-out: pTGI (converted); how it was run: as §1
# [18] = Growth inhibition of human RXF393 cells incubated for 48 hrs by sulforhodamine B assay; conditions: RXF 393, 48 h
# How it was run: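 Run in the NCI 60-cell-line protocol, with 2-day drug exposure and sulforhodamine B read-out. Dose-response testing used five 10-fold dilutions starting from a high concentration of 100 µM.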
# [19] = Growth inhibition of human OVCAR4 cells assessed as cell growth at 10 uM incubated for 48 hrs by sulforhodamine B assay relative to control; conditions: OVCAR-4, 48 h, read-out: Activity; how it was run: as §3
compound,measurement,setting,value
C/C(=C\C(=O)O[C@H]1[C@@H]2[C@H](C)CC[C@H]2[C@]2(C)O[C@@]1(C(C)C)C[C@H]2NC(=O)CO)c1ccccc1,GI50,CCRF-CEM,25.1 µM
same,CC50,CCRF-CEM,> 100 µM
same,TGI,CCRF-CEM,77.6 µM
same,GI50,SK-MEL-2,31.6 µM
same,LC50,SK-MEL-2,> 100 µM
same,TGI,SK-MEL-2,> 100 µM
same,GI50,[1],70.8 µM
same,LC50,[1],> 100 µM
same,TGI,[1],> 100 µM
same,GI50,[2],60.3 µM
same,CC50,[2],> 100 µM
same,TGI,[2],> 100 µM
same,GI50,[3],7.59 µM
same,LC50 (concentration killing 50% of cells),[3],> 100 µM
same,TGI,[3],> 100 µM
same,GI50,[4],45.7 µM
same,LC50 (50% lethal concentration),[4],> 100 µM
same,TGI,[4],> 100 µM
same,GI50,[5],3.02 µM
same,CC50,[5],> 100 µM
same,TGI,[5],12 µM
same,growth at 10 µM,[6],110%
same,growth at 10 µM,MDA-MB-468,101%
same,growth at 10 µM,[7],102%
same,GI50,[8],74.1 µM
same,CC50,[8],> 100 µM
same,TGI,[8],> 100 µM
same,growth at 10 µM,[9],125%
same,GI50,[10],35.5 µM
same,"LC50 (lethal concentration, 50% net cell kill)",[10],> 100 µM
same,TGI,[10],> 100 µM
same,growth at 10 µM,SN12C,84.6%
same,growth at 10 µM,[11],121%
same,GI50,NCI-H322M,> 100 µM
same,LC50,NCI-H322M,> 100 µM
same,TGI,NCI-H322M,> 100 µM
same,growth at 10 µM,T47D,89.3%
same,growth at 10 µM,NCI-H522,92.5%
same,growth at 10 µM,[12],83.1%
same,GI50,[13],12.3 µM
same,LC50,[13],> 100 µM
same,TGI,[13],> 100 µM
same,growth at 10 µM,HT-29,98.7%
same,growth at 10 µM,A498,-24.6%
same,growth at 10 µM,[14],103%
same,GI50,[15],40.7 µM
same,LC50,[15],> 100 µM
same,TGI,[15],> 100 µM
same,growth at 10 µM,ACHN,27.9%
same,GI50,[16],25.7 µM
same,LC50,[16],> 100 µM
same,TGI,[16],81.3 µM
same,GI50,[17],35.5 µM
same,LC50 (concentration killing 50% of cells),[17],> 100 µM
same,TGI,[17],> 100 µM
CC(C)[C@@]12C[C@@H](NC(=O)CO)[C@@](C)(O1)[C@@H]1CC[C@@H](C)[C@H]1[C@@H]2OC(=O)/C=C/c1ccccc1,GI50,CCRF-CEM,14.1 µM
same,CC50,CCRF-CEM,> 50.1 µM
same,TGI,CCRF-CEM,> 50.1 µM
same,GI50,SK-MEL-2,14.8 µM
same,LC50,SK-MEL-2,> 50.1 µM
same,TGI,SK-MEL-2,37.2 µM
same,GI50,[1],23.4 µM
same,LC50,[1],> 50.1 µM
same,TGI,[1],> 50.1 µM
same,GI50,[2],25.1 µM
same,CC50,[2],> 50.1 µM
same,TGI,[2],> 50.1 µM
same,GI50,[3],4.79 µM
same,LC50 (concentration killing 50% of cells),[3],> 50.1 µM
same,TGI,[3],> 50.1 µM
same,GI50,[4],22.4 µM
same,LC50 (50% lethal concentration),[4],> 50.1 µM
same,TGI,[4],> 50.1 µM
same,GI50,[5],6.17 µM
same,CC50,[5],> 50.1 µM
same,TGI,[5],> 50.1 µM
same,growth at 10 µM,[6],101%
same,GI50,[18],2.09 µM
same,CC50,[18]; read-out: pLC50 (the source's name) (converted),> 50.1 µM
same,TGI,[18]; read-out: pTGI (converted),24.5 µM
same,growth at 10 µM,MDA-MB-468,91.3%
same,growth at 10 µM,[7],59.6%
same,GI50,[8],24.5 µM
same,CC50,[8],> 50.1 µM
same,TGI,[8],> 50.1 µM
same,growth at 10 µM,[9],76%
same,GI50,[10],15.1 µM
same,"LC50 (lethal concentration, 50% net cell kill)",[10],> 50.1 µM
same,TGI,[10],> 50.1 µM
same,growth at 10 µM,SN12C,48.8%
same,growth at 10 µM,[11],106%
same,GI50,NCI-H322M,> 50.1 µM
same,LC50,NCI-H322M,> 50.1 µM
same,TGI,NCI-H322M,> 50.1 µM
same,growth at 10 µM,T47D,76.3%
same,growth at 10 µM,NCI-H522,76.9%
same,growth at 10 µM,[12],77.5%
same,GI50,[13],9.77 µM
same,LC50,[13],> 50.1 µM
same,TGI,[13],43.7 µM
same,growth at 10 µM,HT-29,93%
same,growth at 10 µM,A498,-15.2%
same,growth at 10 µM,[14],109%
same,GI50,[15],9.55 µM
same,LC50,[15],> 50.1 µM
same,TGI,[15],> 50.1 µM
same,growth at 10 µM,ACHN,8.01%
same,GI50,[16],15.8 µM
same,LC50,[16],> 50.1 µM
same,TGI,[16],> 50.1 µM
same,GI50,[17],17.8 µM
same,LC50 (concentration killing 50% of cells),[17],> 50.1 µM
same,TGI,[17],> 50.1 µM
CC(C)[C@@]12C[C@@H](NC(=O)CF)[C@@](C)(O1)[C@@H]1CC[C@@H](C)[C@H]1[C@@H]2OC(=O)/C=C/c1ccccc1,growth at 10 µM,[6],91.3%
same,growth at 10 µM,[7],87.9%
same,growth at 10 µM,[9],96.5%
same,growth at 10 µM,SN12C,103%
same,growth at 10 µM,[19],105%
same,growth at 10 µM,[11],115%
same,growth at 10 µM,T47D,78.4%
same,growth at 10 µM,NCI-H522,103%
same,growth at 10 µM,[12],84%
same,growth at 10 µM,HT-29,109%
same,growth at 10 µM,A498,83%
same,growth at 10 µM,[14],101%
same,growth at 10 µM,ACHN,105%
